The source made the active and inactive calls. The calls are words filed in the database; no cut-off is given here.
How the values were obtained:
[1] = MRT (0 to t) in Sprague-Dawley rat at 2 mg/kg, iv measured upto 24 hrs by LC-MS/MS analysis; type: ADME, organism-based; conditions: in vivo
Outline: (§1)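 Male SD rats, 6e8 weeks, 220 30 g, three per route (p.o. or i.v.). Compound given in DMSO/Solutol/saline (5/10/85). Centrifuged 6800 g for 6 min at 2e8 °C, frozen near −80 °C, analysed by LC-MS/MS. Mean ± SEM, n = 3.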

[2] = MRT (0 to infinity) in Sprague-Dawley rat at 2 mg/kg, iv by LC-MS/MS analysis; type: ADME, organism-based; conditions: in vivo; outline: as §1
[3] = Cmax in Sprague-Dawley rat at 2 mg/kg, iv measured upto 24 hrs by LC-MS/MS analysis; type: ADME, organism-based; set-up: route intravenous, dose 2 mg/kg, time <=24; conditions: in vivo; outline: as §1
[4] = Half life in Sprague-Dawley rat at 2 mg/kg, iv measured upto 24 hrs by LC-MS/MS analysis; type: ADME, organism-based; conditions: in vivo; outline: as §1
[5] = Volume of distribution at steady state in Sprague-Dawley rat at 2 mg/kg, iv measured upto 24 hrs by LC-MS/MS analysis; type: ADME, organism-based; conditions: in vivo; outline: as §1
[6] = target: T1, Focal adhesion kinase 1 (Homo sapiens, UniProt Q05397); assay: Inhibition of FAK phosphorylation in human HCC cells assessed as reduction in mTOR phosphorylation at 30 mg/kg by KEGG analysis
Target sequence in this assay (Q05397 2-1052 limits assumed): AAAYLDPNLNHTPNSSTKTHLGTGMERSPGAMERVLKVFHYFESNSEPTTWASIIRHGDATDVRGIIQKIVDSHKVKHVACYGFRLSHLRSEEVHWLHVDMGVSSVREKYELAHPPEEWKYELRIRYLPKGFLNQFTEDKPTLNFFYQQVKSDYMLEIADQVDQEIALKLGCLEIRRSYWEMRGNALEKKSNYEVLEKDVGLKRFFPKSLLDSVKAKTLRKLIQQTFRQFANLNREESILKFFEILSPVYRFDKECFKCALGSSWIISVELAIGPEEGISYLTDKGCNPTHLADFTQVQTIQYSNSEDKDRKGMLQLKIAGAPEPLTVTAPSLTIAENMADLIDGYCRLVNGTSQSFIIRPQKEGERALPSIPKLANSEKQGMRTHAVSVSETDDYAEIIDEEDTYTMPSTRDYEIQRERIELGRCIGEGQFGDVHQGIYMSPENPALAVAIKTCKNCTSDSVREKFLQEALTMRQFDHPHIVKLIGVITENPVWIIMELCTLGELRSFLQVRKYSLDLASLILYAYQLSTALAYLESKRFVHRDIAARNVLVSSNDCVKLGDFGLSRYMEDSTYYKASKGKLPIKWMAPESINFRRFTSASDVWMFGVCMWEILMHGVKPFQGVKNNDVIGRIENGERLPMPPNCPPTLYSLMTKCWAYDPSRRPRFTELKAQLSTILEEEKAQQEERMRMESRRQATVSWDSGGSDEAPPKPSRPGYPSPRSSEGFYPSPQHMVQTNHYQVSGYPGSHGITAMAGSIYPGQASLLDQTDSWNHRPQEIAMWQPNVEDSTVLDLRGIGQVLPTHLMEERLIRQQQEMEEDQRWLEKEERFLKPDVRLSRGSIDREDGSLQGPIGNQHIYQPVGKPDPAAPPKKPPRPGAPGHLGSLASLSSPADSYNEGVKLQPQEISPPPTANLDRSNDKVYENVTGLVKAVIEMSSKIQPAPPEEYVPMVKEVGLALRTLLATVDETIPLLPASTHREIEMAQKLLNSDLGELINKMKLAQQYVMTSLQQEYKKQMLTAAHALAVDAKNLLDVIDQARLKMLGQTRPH

[7] = tested on: SMMC-7721; assay: Antitumor activity against human […] cells xenografted in BALB/c nude mouse assessed as tumor size at 10 mg/kg, ip administered for 19 days (reference value: 600.8 mm3); type: functional; conditions: time 19 day
Outline: (§2)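 Male BALB/c nude mice, six weeks old, inoculated s.c. with 1.0 × 10⁷ SMMC7721 cells. Dosing began at mean tumour 25e35 mm³; five randomized groups, n = 8. Solvent DMSO/propylene glycol/PBS 2:5:3 (vehicle 1.0 mL/kg), all given i.p. every 3 days. Tumour size (calipers) and body weight taken before each dose. V = length × width²/2. TGI = [1 − (T−T₀)/(C−C₀)] × 100.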

[8] = tested on: SMMC-7721; assay: Antitumor activity against human […] cells xenografted in BALB/c nude mouse assessed as tumor size at 30 mg/kg, ip administered for 19 days (reference value: 600.8 mm3); type: functional; conditions: time 19 day; outline: as §2
[9] = MRT (0 to infinity) in Sprague-Dawley rat at 10 mg/kg, po by LC-MS/MS analysis; type: ADME, organism-based; conditions: in vivo; outline: as §1
[10] = tested on: SMMC-7721; assay: cells; conditions: Homo sapiens, SMMC-7721, 48 h
[11] = Toxicity in BALB/c nude mouse assessed as animal's mortality at 10 to 30 mg/kg, ip administered for 19 days; type: organism-based; conditions: in vivo, 456 h, dose 10-30 mg/kg, time 19 day
Outline: (§3)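 Six-week-old male BALB/c nude mice bearing subcutaneous SMMC7721 xenografts (1.0 × 10⁷ cells); dosing started at mean tumor 25-35 mm³, n = 8 per group. Ip every 3 days in DMSO/propylene glycol/PBS (2:5:3); vehicle 1.0 mL/kg as negative control. Body weight weighed and deaths recorded every 3 days before each dose, through day 19.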

[12] = cells; conditions: Homo sapiens, YY-8103, 48 h
[13] = tested on: SMMC-7721; assay: Antitumor activity against human […] cells xenografted in BALB/c nude mouse assessed as tumor growth inhibition at 30 mg/kg, ip administered for 19 days; type: functional; conditions: SMMC-7721, ip, 456 h, time 19 day, read-out: TGI; outline: as §2
[14] = Oral bioavailability in Sprague-Dawley rat 10 mg/kg measured upto 24 hrs by LC-MS/MS analysis; type: ADME, organism-based; conditions: in vivo; outline: as §1
[15] = AUC (0 to infinity) in Sprague-Dawley rat at 2 mg/kg, iv by LC-MS/MS analysis; type: ADME, organism-based; set-up: route intravenous, time infinity, dose 2 mg/kg; conditions: in vivo; outline: as §1
[16] = AUC (0 to infinity) in Sprague-Dawley rat at 10 mg/kg, po by LC-MS/MS analysis; type: ADME, organism-based; set-up: time infinity, route oral, dose 10 mg/kg; conditions: in vivo; outline: as §1
[17] = target: T1, Focal adhesion kinase 1; assay: Inhibition of FAK phosphorylation in human HCC cells assessed as reduction in NFkappaB phosphorylation at 30 mg/kg by KEGG analysis
Target sequence in this assay (Q05397 2-1052 limits assumed): as above

[18] = target: T1, Focal adhesion kinase 1; assay: Inhibition of FAK phosphorylation in human HCC cells assessed as reduction in PDK1 phosphorylation at 30 mg/kg by KEGG analysis
Target sequence in this assay (Q05397 2-1052 limits assumed): as above

[19] = Half life in Sprague-Dawley rat at 10 mg/kg, po measured upto 24 hrs by LC-MS/MS analysis; type: ADME, organism-based; conditions: in vivo; outline: as §1
[20] = target: T1, Focal adhesion kinase 1; assay: Inhibition of FAK phosphorylation in human HCC cells assessed as upregulation of FOXO phosphorylation at 30 uM by KEGG analysis; type: cell-based
Target sequence in this assay (Q05397 2-1052 limits assumed): as above

[21] = Tmax in Sprague-Dawley rat at 2 mg/kg, iv measured upto 24 hrs by LC-MS/MS analysis; type: ADME, organism-based; conditions: in vivo; outline: as §1
[22] = target: T1, Focal adhesion kinase 1; assay: Inhibition of FAK phosphorylation in human HCC cells at 30 mg/kg by KEGG analysis
Target sequence in this assay (Q05397 2-1052 limits assumed): as above

[23] = AUC (0 to t) in Sprague-Dawley rat at 10 mg/kg, po measured upto 24 hrs by LC-MS/MS analysis; type: ADME, organism-based; set-up: route oral, dose 10 mg/kg, time <=24; conditions: in vivo; outline: as §1
[24] = Clearance in Sprague-Dawley rat at 2 mg/kg, iv measured upto 24 hrs by LC-MS/MS analysis; type: ADME, organism-based; conditions: in vivo; outline: as §1
[25] = Acute toxicity in Kunming mouse assessed as body weight at 5 to 200 mg/kg, ip observed for 10 days; type: organism-based; conditions: in vivo, 240 h, dose 5-200 mg/kg, time 10 day
Outline: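 Kunming mice (18-22 g), 30 animals in 5 groups of 6 (3 male, 3 female); single intraperitoneal dose of 0, 5, 10, 50 or 200 mg/kg in DMSO/propylene glycol/PBS (2/5/3). Animals observed and weighed daily for 10 days.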

[26] = Toxicity in BALB/c nude mouse assessed as effect on body weight at 10 to 30 mg/kg, ip administered for 19 days; type: organism-based; conditions: in vivo, 456 h, dose 10-30 mg/kg, time 19 day; outline: as §3
[27] = Tmax in Sprague-Dawley rat at 10 mg/kg, po measured upto 24 hrs by LC-MS/MS analysis; type: ADME, organism-based; conditions: in vivo; outline: as §1
[28] = Upregulation of integrin beta1 phosphorylation at Thr788 residue in human HCC cells at 30 uM by KEGG analysis relative to control; type: functional
[29] = target: T1, Focal adhesion kinase 1; assay: Inhibition of FAK phosphorylation in human HCC cells assessed as reduction in Akt phosphorylation at 30 mg/kg by KEGG analysis
Target sequence in this assay (Q05397 2-1052 limits assumed): as above

[30] = target: T1, Focal adhesion kinase 1; assay: Inhibition of FAK (unknown origin) using Poly(Glu,Tyr) and ATP as substrate measured after 40 mins by Kinase-Glo Plus luminescence assay
Target sequence in this assay (Q05397 whole entry): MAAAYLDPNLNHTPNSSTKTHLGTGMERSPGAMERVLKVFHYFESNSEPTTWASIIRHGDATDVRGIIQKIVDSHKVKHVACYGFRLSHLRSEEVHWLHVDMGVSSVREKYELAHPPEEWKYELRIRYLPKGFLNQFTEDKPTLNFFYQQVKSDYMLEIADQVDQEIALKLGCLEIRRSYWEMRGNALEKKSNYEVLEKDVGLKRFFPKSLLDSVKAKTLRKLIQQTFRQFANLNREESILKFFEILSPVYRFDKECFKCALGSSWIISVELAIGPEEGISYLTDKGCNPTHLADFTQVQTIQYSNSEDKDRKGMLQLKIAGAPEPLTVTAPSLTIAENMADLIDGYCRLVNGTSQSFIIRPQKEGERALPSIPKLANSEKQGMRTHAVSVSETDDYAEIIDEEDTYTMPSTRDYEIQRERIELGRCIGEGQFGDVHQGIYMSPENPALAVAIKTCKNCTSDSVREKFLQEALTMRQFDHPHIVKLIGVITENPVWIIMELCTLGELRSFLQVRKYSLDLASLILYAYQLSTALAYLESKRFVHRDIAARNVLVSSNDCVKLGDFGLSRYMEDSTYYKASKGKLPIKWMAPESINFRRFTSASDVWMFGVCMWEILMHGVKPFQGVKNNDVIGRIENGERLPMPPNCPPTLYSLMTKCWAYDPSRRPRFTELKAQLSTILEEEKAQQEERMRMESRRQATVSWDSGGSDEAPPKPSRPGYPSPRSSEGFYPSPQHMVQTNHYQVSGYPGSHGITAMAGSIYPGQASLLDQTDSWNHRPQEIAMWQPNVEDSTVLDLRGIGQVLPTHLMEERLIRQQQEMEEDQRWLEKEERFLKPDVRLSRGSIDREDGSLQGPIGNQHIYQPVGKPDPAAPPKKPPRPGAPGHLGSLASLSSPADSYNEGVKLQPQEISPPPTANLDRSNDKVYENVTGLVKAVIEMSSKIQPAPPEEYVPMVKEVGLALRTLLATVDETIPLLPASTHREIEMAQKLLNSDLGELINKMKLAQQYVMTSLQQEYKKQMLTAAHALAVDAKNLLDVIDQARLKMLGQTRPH

[31] = AUC (0 to t) in Sprague-Dawley rat at 2 mg/kg, iv measured upto 24 hrs by LC-MS/MS analysis; type: ADME, organism-based; set-up: route intravenous, dose 2 mg/kg, time <=24; conditions: in vivo
[32] = MRT (0 to t) in Sprague-Dawley rat at 10 mg/kg, po measured upto 24 hrs by LC-MS/MS analysis; type: ADME, organism-based; conditions: in vivo; outline: as §1
[33] = Cmax in Sprague-Dawley rat at 10 mg/kg, po measured upto 24 hrs by LC-MS/MS analysis; type: ADME, organism-based; set-up: route oral, dose 10 mg/kg, time <=24; conditions: in vivo; outline: as §1
[34] = Toxicity in BALB/c nude mouse assessed as animal's mortality at 30 mg/kg, ip measured on day 11; type: organism-based; conditions: in vivo, 264 h, time 11 day; outline: as §3
[35] = Toxicity in BALB/c nude mouse assessed as effect on body weight at 30 mg/kg, ip administered for 19 days; type: organism-based; conditions: in vivo, 456 h, time 19 day; outline: as §2

## CNC(=O)c1ccccc1Nc1nc(Nc2cccc(NC(C)=O)c2)nc2[nH]cc(F)c12
[1]
  MRT last at 24 h: 0.51 h
[2]
  MRT: 0.53 h
[3]
  Cmax: 5020 ng/mL
[4]
  half-life: 1.46 h
[5]
  Vdss: 1.8426 L/kg
[6]
  inhibition: Active
[7]
  Activity: 348.3 mm3
[8]
  Activity: 153.5 mm3
[9]
  MRT inf: 6.62 h
[10]
  IC50: 10.1 µM
[11]
  Activity: Non-Toxic
[12]
  IC50: 2.39 µM
[13]
  inhibition in vivo at 30 mg/kg: 78.6%
[14]
  bioavailability: 0.83%
[15]
  AUC(0-inf): 2300 ng·h/mL
[16]
  AUC(0-inf): 119 ng·h/mL
[17]
  inhibition: Active
[18]
  inhibition: Active
[19]
  half-life: 3.65 h
[20]
  inhibition: Active
[21]
  Tmax: 4.8 min
[22]
  inhibition: Active
[23]
  AUC(0-t) at 24 h: 95.5 ng·h/mL
[24]
  CL: 14.49 mL/min/kg
[25]
  Activity: Non-Toxic
[26]
  Activity: Non-Toxic
[27]
  Tmax: 4.67 h
[28]
  fold change (FC): 2.82
[29]
  inhibition: Active
[30]
  IC50: 0.012 µM
[31]
  AUC(0-t) at 24 h: 2300 ng·h/mL
[32]
  MRT last at 24 h: 4.54 h
[33]
  Cmax: 15.4 ng/mL

## CNC(=O)c1cc(Oc2ccc(NC(=O)Nc3ccc(Cl)c(C(F)(F)F)c3)cc2)ccn1 [SORAFENIB]
[8]
  Activity: 343.4 mm3
[13]
  inhibition in vivo at 30 mg/kg: 45.1%
[34]
  Activity: Non-Toxic
[35]
  Activity: Non-Toxic

## CC(=O)Nc1cccc(Nc2nc(NCc3cccnc3N(C)S(C)(=O)=O)c3c(F)c[nH]c3n2)c1
[10]
  IC50: 16 µM
[12]
  IC50: 14.4 µM
[30]
  IC50: 0.021 µM

## CN(c1ncccc1CNc1nc(Nc2cccc(CN)c2)nc2[nH]cc(F)c12)S(C)(=O)=O
[10]
  IC50: > 100 µM
[12]
  IC50: > 100 µM
[30]
  IC50: 2.1 µM

## CN(c1ncccc1CNc1nc(Nc2ccc3c(c2)CC(=O)N3)ncc1C(F)(F)F)S(C)(=O)=O [PF-00562271]
[8]
  Activity: 295.9 mm3
[13]
  inhibition in vivo at 30 mg/kg: 54.1%
[34]
  Activity: Toxic
[35]
  Activity: Non-Toxic

## CN(c1ncccc1CNc1nc(Nc2ccc3c(c2)CC(=O)N3)nc2[nH]cc(Cl)c12)S(C)(=O)=O
[10]
  IC50: 21.9 µM
[12]
  IC50: 13.2 µM
[30]
  IC50: 0.021 µM

From ChEMBL document CHEMBL4831494, “Synthesis and evaluation of FAK inhibitors with a 5-fluoro-7H-pyrrolo[2,3-d]pyrimidine scaffold as anti-hepatocellular carcinoma agents” (Eur J Med Chem, 2021)
